High-throughput results from PubChem BioAssay.
GSH bead fluor: GSH bead compound fluorescence profile; GSH beads flow cytometry, compound fluorescence 488/530 nm; hits give high values; fluorescence (KMESF) at 10 µM; hit rate 0.25% among 190,000; AID 1776; in the data active = fluorescence above about 89;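 note: glutathione beads carrying GST-tagged Bcl family fusion proteins plus one bare bead set; values are compound well signal with DMSO vehicle wells as background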
ABCB1 inh: inhibitors of human ABCB1 transporter, ABCG2 counter-screen | P08183 | CCRF-Adr cells, JC-1 efflux, flow cytometry | inhibition, % at 6.6 µM | hit rate 0.067% among 190,000 | AID 1326; in the data active = inhibition above about 40%;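 note: 0% = vehicle and 100% = reference inhibitor; higher value means more JC-1 retained so stronger ABCB1 efflux block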
ABCG2 inh: blocks JC-1 efflux by human ABCG2 transporter; Q9UNQ0; IgMXP3 cells, flow cytometry; inhibition, % at 6.6 µM; hit rate 0.1% among 190,000; AID 1325;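 active = inhibition above 80%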;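 note: 0% = DMSO and 100% = nicardipine control wells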
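Incubation: cells with compound and JC-1, 10 min at 25 °C, rotating, no wash / Test system: IgMXP3 (ABCG2) plus far-red-tagged CCRF-Adr (ABCB1) cells / Compound dosing: one concentration, 6.6 µM final / Also added: JC-1 fluorescent substrate / Evaluation: efflux inhibition in percent versus controls / Detection: flow cytometry, 530 nm JC-1 signal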
Avidin bead fluor: avidin bead compound fluorescence profile | hit rate 0.38% among 220,000 | fluorescence (KMESF) at 10 µM | Avidin beads, compound fluorescence 488/530 nm, flow cytometry; hits give high values; in the data active = fluorescence above about 47
Lmaj promast: inhibitors of Leishmania major promastigote growth; inhibition, % at 10 µM; Leishmania major promastigotes, resazurin fluorescence viability; hit rate 9% among 200,000;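 note: promastigotes grown with compound for 44 hours at 28 °C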
PKD1 kinase inh: blocks activity of human protein kinase D1. Q15139. PKD1 kinase fluorescence polarization assay. inhibition, % (no concentration beside the values). hit rate 0.056% among 200,000
Target sequence (Q15139 whole entry, looked up): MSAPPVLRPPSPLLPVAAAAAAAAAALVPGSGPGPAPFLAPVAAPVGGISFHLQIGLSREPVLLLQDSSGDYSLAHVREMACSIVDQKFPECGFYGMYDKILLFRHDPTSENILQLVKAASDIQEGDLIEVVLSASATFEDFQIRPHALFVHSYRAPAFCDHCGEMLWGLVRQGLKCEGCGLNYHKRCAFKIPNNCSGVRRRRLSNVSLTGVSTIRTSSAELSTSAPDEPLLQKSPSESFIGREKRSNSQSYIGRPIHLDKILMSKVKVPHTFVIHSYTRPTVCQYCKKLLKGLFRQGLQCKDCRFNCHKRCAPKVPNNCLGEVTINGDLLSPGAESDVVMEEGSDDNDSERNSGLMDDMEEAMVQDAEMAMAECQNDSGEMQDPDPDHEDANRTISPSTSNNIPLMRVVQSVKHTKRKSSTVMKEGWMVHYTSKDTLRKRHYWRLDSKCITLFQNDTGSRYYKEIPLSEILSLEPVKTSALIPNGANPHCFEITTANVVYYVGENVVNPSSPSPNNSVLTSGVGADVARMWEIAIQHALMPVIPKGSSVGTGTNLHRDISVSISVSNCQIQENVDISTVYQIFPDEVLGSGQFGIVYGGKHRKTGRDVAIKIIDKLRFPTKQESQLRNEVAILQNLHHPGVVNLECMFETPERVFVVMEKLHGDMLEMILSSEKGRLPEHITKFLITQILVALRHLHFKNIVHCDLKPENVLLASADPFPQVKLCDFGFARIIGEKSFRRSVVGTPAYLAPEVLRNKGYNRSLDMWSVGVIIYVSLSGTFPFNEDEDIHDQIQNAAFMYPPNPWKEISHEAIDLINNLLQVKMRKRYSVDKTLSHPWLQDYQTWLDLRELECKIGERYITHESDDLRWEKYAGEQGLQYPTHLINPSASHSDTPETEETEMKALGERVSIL
Lmaj promast 1uM: inhibitors of Leishmania major promastigote growth, repeat at 1 uM. shares compounds with Lmaj promast. L. major promastigote growth, resazurin fluorescence, 48 h. inhibition, % at 1 µM. hit rate 13% among 1,100. AID 1258;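 active = inhibition above about 50% in both repeat tests, limit read from the data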
Numbers without * were called inactive; . = no result given; ! = not active in a repeat. The full list was thinned out, with hits kept by preference. Cut-off read from the data, not from the text of the source, unless noted: active = inhibition above about 50%; inactive = the rest.

SMILES	GSH bead fluor	ABCB1 inh	ABCG2 inh	Avidin bead fluor	Lmaj promast	PKD1 kinase inh	Lmaj promast 1uM
Cc1onc(-c2ccccc2)c1C(=O)OCC(=O)Nc1ccc2c(c1)OCO2	8	1	9	18	2	0	.
CCOc1ccc(-c2noc(-c3cccnc3)n2)cc1OC	34	-1	1	7	71*	2	46
O=C(CN1CCSCC1)N/N=C/c1ccccc1F	11	1	3	19	-2	-2	.
CCC(C)(C)c1ccc(Oc2ccc(N)cc2)cc1	13	0	5	13	95*	0	14
CC1=C(C(=O)OC(C)C)C(c2cccs2)NC(=S)N1 (stereo not given)	17	0	1	7	-1	5	.
Nc1nsc2ccccc12	13	0	0	35	100*	11	95*
Cc1ccc(C)c(S(=O)(=O)N2CCN(CC(=O)Nc3cc(C)on3)CC2)c1	11	0	0	7	1	0	.
Cc1cccc(N2CCN(C(=O)C3CCCN(S(=O)(=O)c4cnc[nH]4)C3)CC2C)c1 (stereo not given)	14	0	2	26	-2	2	.
CS(=O)(=O)N(CC(=O)Nc1ccc(S(=O)(=O)N2CCCC2)cc1)c1ccccc1F	8	0	-1	3	-4	-8	.
O=C(CSC1=NCCS1)N1CCN(c2ccccc2)CC1	25	0	0	4	2	3	.
Cc1cc(C)c(S(=O)(=O)NCc2cn3c(C)csc3n2)cc1C	11	1	4	7	4	-1	.
COc1ccc(-c2cc(Nc3ccccc3NC(=O)C(F)(F)F)n(CCC#N)n2)cc1	10	1	21	29	63*	3	-14
Cc1sc(N)c(C#N)c1C	4	-1	1	27	51*	-13	-19
COc1ccc(N2CCC(CNC(=S)Nc3ccc(C)cc3C)C2)cc1 (stereo not given)	.	.	.	10	.	.	.
C#CCNC(=O)C1=C[C@@H](c2ccc(C(F)(F)F)cc2)[C@H](CCCO)[C@@H](OCC)O1	17	0	2	6	-3	-4	.
CCCCc1c(C)nn(-c2nnc3c4ccccc4n(C)c3n2)c1C	32	2	56	14	87*	2	-28
CCCCn1c(SCC(=O)N2CCCCC2)nc2cc(S(N)(=O)=O)ccc21	9	0	0	13	-2	-1	.
Cc1ccc(NC(=S)NC(NC(=O)c2ccco2)C(Cl)(Cl)Cl)cc1 (stereo not given)	48	0	2	35	83*	-5	-6
CSCCC(NS(=O)(=O)c1ccc2c(c1)oc(=O)n2C)C(=O)NC1CCCCC1 (stereo not given)	24	-3	-3	7	-4	9	.
Cc1cccc(Cn2nnc3c2C(=O)c2ccccc2C3=O)c1	22	3	2	7	100*	-1	-26
CC(=O)Nc1ccc(C2=NN(c3ccccc3)C(c3cccs3)C2)cc1 (stereo not given)	17	0	0	10	66*	-6	-5
O=C(N/N=C/c1sc(N2CCOCC2)nc1-c1ccccc1)c1ccccc1F	.	.	.	5	.	.	.
Cc1noc(C)c1C(=O)NNc1cc(Cl)ccc1Cl	.	.	.	3	.	.	.
CCOC(=O)N1CCC(NCCNC(=O)c2ccco2)CC1	12	0	0	12	-3	-6	.
COc1cccc(Cn2nnc(C(=O)NCc3ccccc3Cl)c2N)c1	13	0	0	5	-2	-6	.
SMILES	GSH bead fluor	ABCB1 inh	ABCG2 inh	Avidin bead fluor	Lmaj promast	PKD1 kinase inh	Lmaj promast 1uM
CCOC(=O)c1sc(=S)sc1SCc1cccc(C(F)(F)F)c1	46	0	0	5	61*	-8	-11
O=C(NCCCl)C1Cc2c(ccc3ccccc23)O1 (stereo not given)	11	0	2	5	-5	-10	.
C(=C/c1nccc2c1[nH]c1ccccc12)/c1ccc2c(c1)OCO2	10	0	0	13	96*	10	5
COC(=O)c1c(NC(=O)C2(C)Cc3ccccc3C(=O)O2)sc2c1CCCC2 (stereo not given)	25	5	65	21	14	4	.
O=C(/C=C/c1ccccc1[N+](=O)[O-])c1ccccc1Br	15	2	50	10	100*	2	27
CN1CCC(OC(=O)c2ccccc2Cl)CC1	21	1	1	9	76*	-2	-1
O=c1/c(=C/c2ccc(O)c([N+](=O)[O-])c2)sc2nc3ccccc3n12	8	0	1	23	12	5	.
CCCOc1ccc(N)cc1N	15	0	2	7	74*	-2	-14
CCN(C(=O)CSc1nnc2c3ccccc3n(CC)c2n1)C1CCS(=O)(=O)C1 (stereo not given)	10	1	23	12	-1	3	.
Cc1ccc(S(=O)(=O)NC(N)=NCCc2ccc(Cl)cc2)cc1C	11	0	-2	14	51*	-8	-20
c1ccc(N/N=C2\CCCc3ccccc32)nc1	16	1	2	7	18	7	.
CCN(CC)S(=O)(=O)c1ccc(OC)nc1	27	1	4	15	-4	2	.
Cc1ccc(S(=O)(=O)c2c(C)nn(-c3ccccc3)c2OC(=O)c2ccc(Br)o2)cc1	11	0	12	15	53*	10	-21
COc1ccc(NC(=O)N(Cc2ccc(C)cc2)Cc2cccnc2)c(OC)c1	20	2	9	9	70*	-5	-3
O=C(Nc1ccc2nc(-c3ccco3)[nH]c2c1)c1cccs1	17	0	19	32	88*	-5	-20
O=C(Nc1ccc(C2=NCCN2)cc1)c1ccc(Cl)c(C(=O)Nc2ccc(C3=NCCN3)cc2)c1	.	.	.	4	.	.	.
CCc1cccc(CC)c1NC(=O)CO/N=C(\C)c1cccs1	18	1	4	13	5	7	.
O=c1c2sc3nc(N4CCOCC4)c4c(c3c2ncn1CCc1ccccc1)CCCC4	7	4	7	8	74*	-19	-11
ClCc1nnc(-c2ccccc2)o1	5	1	0	9	101*	1	5
Cc1cc(NC(=O)Cc2ccccc2)ccc1NC(=O)c1cccs1	15	0	0	12	-2	-4	.
CC(C)(C)c1ccc(-c2nc(C=O)c3ccccn23)cc1	79	1	5	11	63*	0	2
COc1ccccc1/C=C/CN1CCCC(CO)(Cc2cccc(Cl)c2)C1 (stereo not given)	13	8	8	6	82*	-4	42
